Broadly, the EC50 is the concentration at which the effect is half-maximal. One may read the CLint scaled as a measure of how fast metabolising enzymes remove a compound, apart from limits set by blood flow. A lower CLint scaled goes with slow turnover. As a reminder, the IC50 is the point on the concentration scale where inhibition reaches its midpoint.

Each structure is given as a SMILES string. Activity calls are given as the source filed them. The calls are words filed in the database; no cut-off is given here.

For the first series, the target named is Transient receptor potential cation channel subfamily M member 8 (Rattus norvegicus) (UniProt Q8R455). Put plainly: Agonist activity at recombinant rat TRPM8 expressed in HEK293 cells assessed as increase in intracellular calcium accumulation up to 10 uM by Fluo-4-AM probe-based spectrofluorimetric assay. Type of series: cell-based.
Sequence of Transient receptor potential cation channel subfamily M member 8 (Rattus norvegicus) (Q8R455 whole entry, looked up): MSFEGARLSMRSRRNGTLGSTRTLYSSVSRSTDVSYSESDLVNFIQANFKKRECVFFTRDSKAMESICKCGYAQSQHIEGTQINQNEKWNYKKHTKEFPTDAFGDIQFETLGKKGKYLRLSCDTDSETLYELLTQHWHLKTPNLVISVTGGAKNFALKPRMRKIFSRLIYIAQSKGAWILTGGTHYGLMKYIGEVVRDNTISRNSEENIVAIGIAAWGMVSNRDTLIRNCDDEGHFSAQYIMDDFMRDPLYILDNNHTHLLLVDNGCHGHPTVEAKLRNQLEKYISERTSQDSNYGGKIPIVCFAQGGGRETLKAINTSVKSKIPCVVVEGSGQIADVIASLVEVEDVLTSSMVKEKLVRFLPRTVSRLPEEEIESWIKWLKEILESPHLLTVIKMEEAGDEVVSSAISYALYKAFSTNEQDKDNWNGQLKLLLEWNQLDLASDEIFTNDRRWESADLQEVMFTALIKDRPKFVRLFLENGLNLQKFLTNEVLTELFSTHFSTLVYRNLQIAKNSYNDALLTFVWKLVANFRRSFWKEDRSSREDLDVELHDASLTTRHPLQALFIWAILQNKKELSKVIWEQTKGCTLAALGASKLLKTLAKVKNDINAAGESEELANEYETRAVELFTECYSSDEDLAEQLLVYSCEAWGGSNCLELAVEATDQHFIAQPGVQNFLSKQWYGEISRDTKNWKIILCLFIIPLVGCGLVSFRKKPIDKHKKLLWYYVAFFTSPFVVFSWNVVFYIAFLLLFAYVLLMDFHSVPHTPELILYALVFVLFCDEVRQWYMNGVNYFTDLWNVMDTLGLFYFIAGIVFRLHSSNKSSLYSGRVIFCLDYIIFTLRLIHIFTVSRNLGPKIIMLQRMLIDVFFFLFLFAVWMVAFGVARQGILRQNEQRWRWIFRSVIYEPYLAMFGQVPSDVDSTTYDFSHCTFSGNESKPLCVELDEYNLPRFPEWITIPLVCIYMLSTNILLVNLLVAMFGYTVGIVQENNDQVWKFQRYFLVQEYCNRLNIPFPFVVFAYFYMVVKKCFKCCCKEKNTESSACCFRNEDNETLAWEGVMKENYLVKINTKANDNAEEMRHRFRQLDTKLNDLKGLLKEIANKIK
Settings: not given
In outline: (§1)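 HEK-293 cells stably expressing rat TRPM8 were loaded with Fluo-4-AM (4 µM, 0.02% Pluronic F-127) for 1 h at 25 °C in serum-free EMEM. They were then washed and suspended in Tyrode's buffer pH 7.4 in a stirred cuvette. [Ca2+]i fluorescence (ex 488/em 516 nm) was read before and after compound addition. Wild-type HEK-293 response was subtracted. Efficacy is expressed versus 4 µM ionomycin; EC50 comes from a sigmoidal fit.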
As to `CCC1c2cc(OC)c(OC)cc2CCN1C(=O)NCCc1cc(OC)c(OC)cc1C(CC)S(=O)(=O)c1ccc(C)cc1` (stereo not drawn), the outcome was inactive.
Take `COc1ccc(/C=C2\NC(=O)[C@@H]3Cc4cc(OC)c(OC)cc4[C@@H](c4ccccc4)N3C2=O)cc1OC`: the outcome was inactive.
`COc1cc2c(cc1OC)[C@H](c1ccc([N+](=O)[O-])cc1)N(C(=O)N1CCc3cc(OC)c(OC)cc3[C@@H]1c1ccc([N+](=O)[O-])cc1)CC2` (racemic): the result was inactive.
For `COc1cc(C[C@@H]2NC(=O)[C@@H]3Cc4c(OC)c(C)c(OC)c(OC)c4[C@H](/C=C/c4ccccc4)N3C2=O)c(OC)c(C)c1OC` (racemic), the result was inactive.

A further series has the same target. Kind of series: Agonist activity at recombinant rat TRPM8 expressed in HEK293 cells assessed as increase in intracellular calcium accumulation by Fluo-4-AM probe-based spectrofluorimetric assay relative to ionomycin. It is filed as cell-based.
Settings: not given
The method in brief:
as §1
Background: Calcium assays in cells follow changes in intracellular calcium, usually with a dye or a luminescent sensor.
Take `CCC1c2cc(OC)c(OC)cc2CCN1C(=O)NCCc1cc(OC)c(OC)cc1C(CC)S(=O)(=O)c1ccc(C)cc1` (stereo not drawn): the Activity is 15.3%.
Same read-out and setting: the figure for `COc1ccc(/C=C2\NC(=O)[C@@H]3Cc4cc(OC)c(OC)cc4[C@@H](c4ccccc4)N3C2=O)cc1OC` is 14.7%.
Same read-out and setting: the figure for `COc1cc2c(cc1OC)[C@H](c1ccc([N+](=O)[O-])cc1)N(C(=O)N1CCc3cc(OC)c(OC)cc3[C@@H]1c1ccc([N+](=O)[O-])cc1)CC2` (racemic) is 22.7%.
The same measure, in the same setting: for `COc1cc(C[C@@H]2NC(=O)[C@@H]3Cc4c(OC)c(C)c(OC)c(OC)c4[C@H](/C=C/c4ccccc4)N3C2=O)c(OC)c(C)c1OC` (racemic) the value was 26.6%.

The target of another series is T1, Transient receptor potential cation channel subfamily M member 8 (Rattus norvegicus, UniProt Q8R455). Kind of series: Agonist activity at recombinant rat TRPM8 expressed in HEK293 cells assessed as increase in intracellular calcium accumulation by Fluo-4-AM probe-based spectrofluorimetric assay. It is filed as cell-based. As to conditions: hek293. The method in brief: as §1
T1 sequence (Q8R455 whole entry): as the sequence (Q8R455 whole entry, looked up) above
In the case of `COc1ccc(CCNC(=O)N2CCc3cc(OC)c(OC)cc3C2c2cccc([N+](=O)[O-])c2)cc1OC` (stereo not drawn), the EC50 result is “Not Active”.
Turning to `COc1ccc(CCNC(=O)N2CCc3cc(OC)c(OC)cc3C2c2ccc(Cl)cc2)cc1OC` (stereo not drawn), the EC50 entry was “Not Active”.
Take `COc1cc2c(cc1OC)C(c1cccc(-c3cccc([N+](=O)[O-])c3)n1)=NCC2`: the 50% effective concentration (EC50) result is reported as “Not Active”.
For the compound `CCC1c2cc(OC)c(OC)cc2CCN1C(=O)NCCc1ccc(OC)c(OC)c1` (stereo not drawn), the EC50 entry is on record as “Not Active”.
As for `COc1ccc(/C=C2\NC(=O)[C@@H]3Cc4cc(OC)c(OC)cc4[C@@H](c4cccc([N+](=O)[O-])c4)N3C2=O)cc1OC`, the EC50 result was “Not Active”.
As for `COc1ccc(/C=C2\NC(=O)[C@@H]3Cc4cc(OC)c(OC)cc4[C@@H](c4ccc(Br)cc4)N3C2=O)cc1OC`, the EC50 entry is listed as “Not Active”.
Regarding `COc1cc2c(cc1OC)[C@@H](c1ccc(C(F)(F)F)cc1)N(C(=O)N1CCc3cc(OC)c(OC)cc3[C@@H]1c1ccc(C(F)(F)F)cc1)CC2`, the concentration for a half-maximal effect (EC50) result was “Not Active”.
As for `COc1ccc(CCNC(=O)N2CCc3cc(OC)c(OC)cc3C2c2ccccc2)cc1OC` (stereo not drawn), the EC50 entry was “Not Active”.
As to `COc1cc2c(cc1OC)[C@@H](c1ccc(F)cc1)N(C(=O)N1CCc3cc(OC)c(OC)cc3[C@@H]1c1ccc(F)cc1)CC2`, the EC50 result is “Not Active”.
For `COc1ccc(/C=C2\NC(=O)[C@@H]3Cc4cc(OC)c(OC)cc4[C@@H](c4ccccc4Cl)N3C2=O)cc1OC`, the half-maximal effective concentration (EC50) result is “Not Active”.
Same read-out and setting: for `COc1ccc(CCNC(=O)NCCc2ccc(OC)c(OC)c2)cc1OC` the value was “Not Active”; for `CCCC1c2cc(OC)c(OC)cc2CCN1C(=O)NCCc1ccc(OC)c(OC)c1` (stereo not drawn), “Not Active”.
For `COc1ccc(CCNC(=O)N2CCc3cc(OC)c(OC)cc3C2c2ccc(Br)cc2)cc1OC` (stereo not drawn), the 50% effective concentration (EC50) entry is “Not Active”.

Still in this series, the particulars now being: read-out: EC50.
Turning to `CCC1c2cc(OC)c(OC)cc2CCN1C(=O)NCCc1cc(OC)c(OC)cc1C(CC)S(=O)(=O)c1ccc(C)cc1` (stereo not drawn), the half-maximal effective concentration (EC50) amounted to 26.1 µM.
As for `COc1ccc(/C=C2\NC(=O)[C@@H]3Cc4cc(OC)c(OC)cc4[C@@H](c4ccccc4)N3C2=O)cc1OC`, the EC50 is 15.9 µM.
`COc1cc2c(cc1OC)[C@H](c1ccc([N+](=O)[O-])cc1)N(C(=O)N1CCc3cc(OC)c(OC)cc3[C@@H]1c1ccc([N+](=O)[O-])cc1)CC2` (racemic): the EC50 came to 14.2 µM.
Regarding `COc1cc(C[C@@H]2NC(=O)[C@@H]3Cc4c(OC)c(C)c(OC)c(OC)c4[C@H](/C=C/c4ccccc4)N3C2=O)c(OC)c(C)c1OC` (racemic), the EC50 amounted to 20.8 µM.

Tested on in another series: not listed separately
Put plainly: in vitro. As to conditions: C57BL/6, mouse, liver microsomes.
Compound `COc1ccc(CCNC(=O)N2CCc3cc(OC)c(OC)cc3C2c2ccccc2)cc1OC` (stereo not drawn) showed an intrinsic metabolic clearance (CLint scaled) at 1 h, 3 µM of 39.6 mL/min/kg.

For the next series, the target named is T1, Transient receptor potential cation channel subfamily M member 8. Kind of series: Antagonist activity at recombinant rat TRPM8 expressed in HEK293 cells assessed as inhibition of icilin-induced intracellular calcium accumulation preincubated for 5 mins followed by icilin addition by Fluo-4-AM probe-based spectrofluorimetric assay.
Settings: not given
Type of series: cell-based. In outline:
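HEK-293 cells stably expressing the listed TRP channel (human TRPV1; rat TRPM8, TRPA1, TRPV2, TRPV3 or TRPV4) were Fluo-4-AM loaded (4 µM, 1 h, 25 °C) and suspended in Tyrode's buffer pH 7.4. Compound was added 5 min before agonist: icilin 0.25 µM (TRPM8), capsaicin 0.1 µM (TRPV1), AITC 100 µM (TRPA1), LPC 3 µM (TRPV2), thymol 100 µM (TRPV3), 4α-PDD 1 µM (TRPV4). Agonist alone was taken as 100%. IC50 from sigmoidal fit, at least triplicate.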
For the compound `COc1ccc(CCNC(=O)N2CCc3cc(OC)c(OC)cc3C2c2cccc([N+](=O)[O-])c2)cc1OC` (stereo not drawn), the IC50 is greater than 50 µM.
Still for that read-out and setting: for `COc1ccc(CCNC(=O)N2CCc3cc(OC)c(OC)cc3C2c2ccc(Cl)cc2)cc1OC` (stereo not drawn) the value was 31.7 µM; for `COc1cc2c(cc1OC)C(c1cccc(-c3cccc([N+](=O)[O-])c3)n1)=NCC2`, 22.9 µM.
Regarding `CCC1c2cc(OC)c(OC)cc2CCN1C(=O)NCCc1ccc(OC)c(OC)c1` (stereo not drawn), the IC50 is greater than 50 µM.
For `COc1ccc(/C=C2\NC(=O)[C@@H]3Cc4cc(OC)c(OC)cc4[C@@H](c4cccc([N+](=O)[O-])c4)N3C2=O)cc1OC`, the IC50 was 35.2 µM.
The same measure, in the same setting: the figure for `COc1ccc(/C=C2\NC(=O)[C@@H]3Cc4cc(OC)c(OC)cc4[C@@H](c4ccc(Br)cc4)N3C2=O)cc1OC` is 42.4 µM; for `CCC1c2cc(OC)c(OC)cc2CCN1C(=O)NCCc1cc(OC)c(OC)cc1C(CC)S(=O)(=O)c1ccc(C)cc1` (stereo not drawn) it is greater than 50 µM; for `COc1cc2c(cc1OC)[C@@H](c1ccc(C(F)(F)F)cc1)N(C(=O)N1CCc3cc(OC)c(OC)cc3[C@@H]1c1ccc(C(F)(F)F)cc1)CC2` it is 10.6 µM.
On to `COc1ccc(CCNC(=O)N2CCc3cc(OC)c(OC)cc3C2c2ccccc2)cc1OC` (stereo not drawn), for which the IC50 was 1.2 µM.
In the case of `COc1cc2c(cc1OC)[C@@H](c1ccc(F)cc1)N(C(=O)N1CCc3cc(OC)c(OC)cc3[C@@H]1c1ccc(F)cc1)CC2`, the IC50 was greater than 50 µM.
In the case of `COc1ccc(/C=C2\NC(=O)[C@@H]3Cc4cc(OC)c(OC)cc4[C@@H](c4ccccc4Cl)N3C2=O)cc1OC`, the IC50 was found to be 39.3 µM.
As to `COc1ccc(CCNC(=O)NCCc2ccc(OC)c(OC)c2)cc1OC`, the half-inhibitory concentration (IC50) was greater than 50 µM.
On the same count and under the same terms, the figure for `CCCC1c2cc(OC)c(OC)cc2CCN1C(=O)NCCc1ccc(OC)c(OC)c1` (stereo not drawn) is greater than 50 µM; for `COc1ccc(/C=C2\NC(=O)[C@@H]3Cc4cc(OC)c(OC)cc4[C@@H](c4ccccc4)N3C2=O)cc1OC` it is 12.8 µM; for `COc1ccc(CCNC(=O)N2CCc3cc(OC)c(OC)cc3C2c2ccc(Br)cc2)cc1OC` (stereo not drawn) it is 48.2 µM.
Still for that read-out and setting: the figure for `COc1cc2c(cc1OC)[C@H](c1ccc([N+](=O)[O-])cc1)N(C(=O)N1CCc3cc(OC)c(OC)cc3[C@@H]1c1ccc([N+](=O)[O-])cc1)CC2` (racemic) is greater than 50 µM; for `COc1cc(C[C@@H]2NC(=O)[C@@H]3Cc4c(OC)c(C)c(OC)c(OC)c4[C@H](/C=C/c4ccccc4)N3C2=O)c(OC)c(C)c1OC` (racemic) it is 3.2 µM.
